Screening results as filed in PubChem.
Most compounds without a hit are left out; they make up all but 4.7% or so of the library.
MPTP inh = permeability transition pore inhibition. isolated mouse mitochondria, Ca2+ swelling absorbance, 30 min. inhibition, % at 10 µM. hit rate 1.4% among 360,000. AID 602449;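 active = inhibition of 50% or more, scaled per plate between neutral and stimulator controls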;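 also: 0% = DMSO wells given calcium and 100% = 1 mM EGTA wells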
GRIN3A LBD mod = NR3A (human) ligand-binding domain modulation | NR3A LBD differential scanning fluorimetry, Tm shift; 0% = protein alone, 100% = glycine-bound protein | Tm shift relative to glycine control, % at 25 µM | AID 1259313 | hit rate 2.5% among 340,000;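 active = melting temperature shift of at least 10% of the positive control shift, at one fixed dose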
MT1-MMP act inh = blocks activation of human MT1-MMP; GFP/RFP ratio change, % at 20 µM; HT1080 RFP-PRO-GFP cells, GFP/RFP ratio fluorescence, overnight; percent of plate control window, DMSO zero; hit rate 0.061% among 360,000;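 active = GFP/RFP ratio change of at least 30% with cell ATP level not reduced by more than half and red fluorescence within 50% of control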
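Test system: HT1080 cells expressing an RFP-PRO-GFP fluorescent reporter construct / Compound dosing: single-point 20 µM compound, 1% DMSO / Schedule: cells overnight before dosing, compound overnight, 37 °C, 5% CO2 / Evaluation: GFP/RFP fluorescence ratio / Control set: DMSO and RFP-L50D-GFP cell wells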
ADAM17 inh = inhibitors of human ADAM17 | AID 720648 | inhibition, % at 6.95 µM | recombinant ADAM17, EDANS/DABCYL FRET peptide cleavage | P78536 | hit rate 0.83% among 370,000;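 active = inhibition above the mean of compounds lying between control limits plus 3 SD, set per campaign, cut at about 8.5% in these data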;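 also: 0% = DMSO-only wells as the low control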
SKN-1 block = blocks SKN-1 activity in C. elegans. C. elegans VP596 Pgst-4::GFP/RFP ratio, acrylamide-induced, 24 h. inhibition, % at 21.8 µM. hit rate 0.49% among 360,000;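 active = interference check ratio from 0.5 to 1.5 plus GFP to RFP signal ratio inhibition reaching or exceeding a fixed threshold, cut at about 30% in these data, passing the limit was not always enough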
ADAM10 inh = inhibitors of human ADAM10; recombinant ADAM10, EDANS/DABCYL FRET peptide cleavage, 3 h; inhibition, % at 7 µM; hit rate 0.62% among 370,000; AID 720582;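 active = inhibition above a per-campaign cutoff equal to the mean of compounds falling between control-based bounds plus 3 SD, cut at about 20% in these data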;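 also: 0% = DMSO wells while the 100% control is not disclosed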
Target sequence (O14672 214-748 limits assumed): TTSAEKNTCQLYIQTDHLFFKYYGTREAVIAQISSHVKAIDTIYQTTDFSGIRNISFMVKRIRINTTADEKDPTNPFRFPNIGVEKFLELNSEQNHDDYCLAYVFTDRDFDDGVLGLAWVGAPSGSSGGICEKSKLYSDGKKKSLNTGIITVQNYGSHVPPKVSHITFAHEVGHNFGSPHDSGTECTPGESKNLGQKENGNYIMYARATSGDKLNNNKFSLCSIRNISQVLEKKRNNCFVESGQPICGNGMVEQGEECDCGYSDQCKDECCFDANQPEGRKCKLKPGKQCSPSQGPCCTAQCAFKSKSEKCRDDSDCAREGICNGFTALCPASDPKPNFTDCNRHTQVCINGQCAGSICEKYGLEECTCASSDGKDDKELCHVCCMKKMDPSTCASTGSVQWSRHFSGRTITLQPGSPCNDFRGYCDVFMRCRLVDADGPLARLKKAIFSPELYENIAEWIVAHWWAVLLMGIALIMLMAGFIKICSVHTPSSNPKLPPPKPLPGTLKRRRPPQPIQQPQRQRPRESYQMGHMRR
An asterisk follows results filed as active; . = not tested or not shown; ! = not active in a repeat.

SMILES	MPTP inh	GRIN3A LBD mod	MT1-MMP act inh	ADAM17 inh	SKN-1 block	ADAM10 inh
CCOC(Cn1c(SCc2cc(C(C)=O)ccc2OC)nc2ccccc2c1=O)OCC	4.2	13.0*	-2.2	1.0	-4.8	-7.6
CC(=O)Nc1nc(-c2cccs2)cs1	1.2	1.4	1.8	-9.1	2.4	-11.0
Cc1ccc(C(=O)Nc2ccc(C(=O)/C=C/c3cccs3)cc2)cc1	9.0	14.7*	3.1	3.9	0.7	2.3
CC(C)(C)NCCCCOc1ccc(F)cc1	1.6	0.6	2.0	-4.5	-0.5	-1.6
COc1ccc2c(Cl)c(C(N)=O)sc2c1	-1.4	34.0*	-3.4	1.4	2.0	0.8
O=C(NC1CCCC1)C1CCCN(C(=O)Nc2ccccc2)C1 (stereo not drawn)	1.3	2.0	0.5	-4.2	-0.3	0.1
O=c1cc(CN2CCN(c3ccc(Cl)c(Cl)c3)CC2)c2c(ccc3ccccc32)o1	1.5	.	2.8	-21.2	12.1	-78.6
Cc1cccc2c3c([nH]c12)C(=O)CC(C)(C)S3	0.0	-2.0	0.3	-13.9	-3.2	-45.2
CCOC(=O)c1ccc(NC(=O)CC2S/C(=N/N=C/c3c[nH]c4ccccc34)NC2=O)cc1 (stereo not drawn)	1.0	29.1*	-1.1	-3.3	1.6	-14.0
C=CCN(CC=C)CC(O)CN(c1cc([N+](=O)[O-])ccc1OC)S(=O)(=O)c1ccccc1 (stereo not drawn)	0.8	-3.8	3.9	7.2	38.2*	8.5
COc1ccc(C(=O)/C=C/c2ccc(O)cc2)c(O)c1C/C=C(\C)CCC=C(C)C	5.5	30.1*	-1.4	1.4	-0.4	-3.7
CC1=C(C(=O)Nc2ccccc2)C(c2ccc(O)cc2)N2C(=O)CSC2=N1 (stereo not drawn)	-0.5	11.8*	-0.7	7.6	3.9	17.5
COc1ccc2nc(NC(=O)Nc3cccc4ccccc34)sc2c1	5.6	23.2*	-6.5	-11.2	4.3	-24.3
Cc1ccccc1NS(=O)(=O)c1ccc(-c2ccc(=O)[nH]n2)o1	-0.1	14.8*	-3.6	-0.4	19.1	-2.0
O=C(c1ccc(Sc2ccccc2)c([N+](=O)[O-])c1)N1CCOCC1	1.3	16.4*	2.2	4.9	15.4	3.8
O=C(Nc1cccnc1)c1ccc(N2CCCC2)c([N+](=O)[O-])c1	-0.1	1.3	3.7	4.2	11.8	16.2
COc1ccc2nc(NC(=O)c3cccs3)sc2c1	0.6	19.3*	-2.5	-165.7	-4.9	-357.6
CCN(CC)C(=O)Cn1c(=O)oc2ccccc21	1.6	-1.4	1.9	-0.2	-1.0	-6.9
CCCCCCc1cc2cc(/C(N)=N/NC(=O)c3ccncc3)c(=O)oc2cc1O	-2.2	-1.4	-90.0	-110.3	9.9	-398.8
COc1ccc(/C=N/NC(=O)c2ccc(O)cc2)cc1CN1CCCc2ccccc21	3.1	27.1*	2.1	-0.2	7.4	-3.0
CC(=O)Nc1ccc(Cc2nc3ccccc3[nH]2)cc1	0.8	-1.3	1.5	-2.1	3.8	8.0
CCc1c(C(=O)N/N=C/c2sccc2C)nnn1-c1nonc1N	1.7	-8.1	3.0	1.4	4.7	0.4
COc1ccc(-c2cc3ccc(OC)cc3cn2)cc1	-0.8	40.9*	0.5	-13.3	9.9	-56.5
Cc1cccc2cc(CN(Cc3cccs3)C3(c4nnnn4C4CCCC4)CCCC3)c(=O)[nH]c12	0.1	11.0*	-6.3	-3.2	30.0	0.4
COc1ccc(NC2=CC(=O)CC(C)(C)C2)cc1	0.4	15.3*	0.6	-4.3	-6.2	-3.9
SMILES	MPTP inh	GRIN3A LBD mod	MT1-MMP act inh	ADAM17 inh	SKN-1 block	ADAM10 inh
CCc1noc(C)c1C(=O)OC(C)C(=O)Nc1ccc(Cl)cn1 (stereo not drawn)	-0.5	-0.2	-1.9	0.4	-11.3	3.6
CCN(CC)S(=O)(=O)c1ccc(N2CCCC2)c(NS(=O)(=O)c2ccccc2)c1	0.7	16.4*	1.1	-3.9	8.2	-1.1
O=C(/C=C/c1ccccc1)NC(NC(=S)Nc1ccc(C(=O)O)cc1)C(Cl)(Cl)Cl (stereo not drawn)	6.4	13.1*	-3.1	4.2	3.3	5.6
CCN(CC)CCNC(=O)c1ccc(Cl)c(S(=O)(=O)Nc2ccc(Cl)cc2)c1	-1.0	21.5*!	1.5	-0.1	-14.9	-4.4
COc1ccc(N2CCN(C(CNC(=O)C(=O)NCC3CCCO3)c3ccco3)CC2)cc1 (stereo not drawn)	29.3	10.0*	6.4	1.9	4.1	3.6
CCC(=O)N1CCN(CCN=CC2=C(O)CC(C)(C)CC2=O)CC1	-0.8	12.7*	7.4	-5.0	-8.1	-10.5
O=C(NCc1nnnn1-c1ccc(F)c(F)c1)c1ccc2ccccc2c1	0.5	6.1	-0.1	-4.0	-6.7	-10.6
Cc1ccc(Cn2nnc3c(=O)[nH]c(C4CCN(S(=O)(=O)c5ccc(C)cc5)CC4)nc32)cc1	-2.7	-4.2	-1.8	5.8	-5.6	13.9
COC(=O)C1=C(C)N(C)C(=NCc2cccc(C(F)(F)F)c2)NC1c1ccc(F)cc1 (stereo not drawn)	.	.	.	-2.7	.	-0.7
O=C(CNc1ccc(Br)cc1)c1ccccc1	2.6	3.4	-2.2	2.3	36.2*	-5.7
O=C(O)c1ccc2c(c1)CCCN2	2.2	-0.6	-3.5	-4.9	38.3*	-5.0
CCC(C)OC(=O)n1ccc(C(=O)Nc2nccs2)n1 (stereo not drawn)	-0.9	2.9	3.3	-2.9	3.2	-0.7
O=C(N/N=C/c1ccc(O)c(O)c1O)/C(=C/c1ccc([N+](=O)[O-])cc1)NC(=O)c1ccccc1	6.1	-2.8	4.6	5.8	5.6	18.1
O=C(Nc1ccc(-c2csc(Nc3ccc(Cl)cc3)n2)cc1)c1cc([N+](=O)[O-])cc(C(F)(F)F)c1	1.5	20.0*	5.1	2.6	6.5	6.5
CN(C)S(=O)(=O)c1cccc(-c2nnc(SCc3ccc4c(c3)OCCO4)o2)c1	6.4	0.9	-1.0	11.6*	1.1	20.4*
CC(=O)Nc1cc2c(cc1C(C)=O)OCCO2	-1.3	12.5*	1.4	-19.0	-3.3	-52.8
Fc1ccc2cc(-c3ccsc3)ncc2c1	0.0	34.6*	3.9	-15.5	22.0	-35.3
CCCNC(=O)Cn1c2ccccc2c2nc(=O)cc(C)n21	-0.1	1.4	0.8	-5.0	5.6	-22.2
O=C(Nc1ccc(Cl)cc1)c1ccco1	-1.4	-30.2	0.5	1.6	19.6	1.2
O=C(NCC1CCCO1)c1ccc(Br)s1 (stereo not drawn)	0.2	3.1	-3.5	-2.4	3.3	0.0
Cn1cccc1/C=N/NC(=O)c1ccccn1	-1.3	0.1	1.6	-2.9	-1.4	-4.4
